Data on 19 compounds can be found in ChEMBL document CHEMBL4340521, “Subtle modifications to a thieno[2,3-d]pyrimidine scaffold yield negative allosteric modulators and agonists of the dopamine D2 receptor” (Eur J Med Chem, 2019).

Each structure is given as a SMILES string. Activity calls are given as the source filed them. The rule behind the calls is not given here.

Series [1] deals with T1, D(2) dopamine receptor (Homo sapiens, UniProt P14416). The series is described as follows: Negative allosteric modulation of recombinant human D2L receptor expressed in Flp-In CHO cells assessed as inhibition of dopamine-induced reduction in forskolin stimulated cAMP accumulation by measuring equilibrium dissociation constant up to 100 uM preincubated for 30 mins followed by forskolin stimulation and measured after 30 mins by BRET assay. The format is functional, cell-based. Background: Cyclic AMP is a second messenger, typically raised through Gs and lowered through Gi signalling.

Series [2] deals with T1, D(2) dopamine receptor. In words: Negative allosteric modulation of recombinant human D2L receptor expressed in Flp-In CHO cells assessed as inhibition of dopamine-induced reduction in forskolin stimulated cAMP accumulation by measuring modulation of dopamine efficacy preincubated for 30 mins followed by forskolin stimulation and measured after 30 mins by BRET assay. The format is functional, cell-based.

Series [3] has as its target T1, D(2) dopamine receptor. In words: Negative allosteric modulation of recombinant human D2L receptor expressed in Flp-In CHO cells assessed as inhibition of dopamine-induced reduction in forskolin stimulated cAMP accumulation by measuring equilibrium dissociation constant preincubated for 30 mins followed by forskolin stimulation and measured after 30 mins by BRET assay. The series is classed as functional, cell-based.

Series [4] concerns the target T1, D(2) dopamine receptor. In words: Negative allosteric modulation of recombinant human D2L receptor expressed in Flp-In CHO cells assessed as inhibition of dopamine-induced reduction in forskolin stimulated cAMP accumulation by measuring intrinsic efficacy of the modulator preincubated for 30 mins followed by forskolin stimulation and measured after 30 mins by BRET assay. The format is functional, cell-based.

For series [5], the target named is T1, D(2) dopamine receptor. The series is described as follows: Negative allosteric modulation of recombinant human D2L receptor expressed in Flp-In CHO cells assessed as inhibition of dopamine-induced reduction in forskolin stimulated cAMP accumulation by measuring net cooperativity factor preincubated for 30 mins followed by forskolin stimulation and measured after 30 mins by BRET assay. The format is functional, cell-based.

Series [6] has as its system CHO. The series is described as follows: Modulation of dopamine-induced forskolin stimulated cAMP accumilation in hamster FlpIn CHO cells assessed as BRET signal preincubated for 30 mins followed by forskolin stimulation and measured after 30 mins by BRET assay relative to control. The series is classed as cell-based. The settings on record: cricetinae, 0.5 h. In short, it runs like this:
(§1)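 Wild-type FlpIn CHO cells lacking D2R, transfected with CAMYEL cAMP BRET biosensor. Compounds at 1-100 μM plus dopamine 10 μM added 30 min before stimulation, with or without 10 μM forskolin (final). Coelenterazine-h 5 μM final. BRET ratio 535/475 nm read 30 min after stimulation.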

Series [7] deals with CHO. In words: Modulation of dopamine-induced forskolin stimulated cAMP accumilation in hamster FlpIn CHO cells assessed as BRET signal at 100 uM preincubated for 30 mins followed by forskolin stimulation and measured after 30 mins by BRET assay relative to control. To be noted: Cricetulus griseus, 0.5 h, read-out: Activity. The format is cell-based, Cricetinae. In short, it runs like this: as §1
(In general: In BRET a luciferase serves as donor, and the signal depends on an acceptor being close.)

Series [8] deals with T1, D(2) dopamine receptor. The series is described as follows: Competitive antagonist activity at recombinant human D2L receptor expressed in Flp-In CHO cells assessed as inhibition of dopamine-induced reduction in forskolin stimulated cAMP accumulation preincubated for 30 mins followed by forskolin stimulation and measured after 30 mins by BRET assay. The settings on record: read-out: pA2 (converted). The series is classed as functional, cell-based.

T1 sequence (P14416 whole entry): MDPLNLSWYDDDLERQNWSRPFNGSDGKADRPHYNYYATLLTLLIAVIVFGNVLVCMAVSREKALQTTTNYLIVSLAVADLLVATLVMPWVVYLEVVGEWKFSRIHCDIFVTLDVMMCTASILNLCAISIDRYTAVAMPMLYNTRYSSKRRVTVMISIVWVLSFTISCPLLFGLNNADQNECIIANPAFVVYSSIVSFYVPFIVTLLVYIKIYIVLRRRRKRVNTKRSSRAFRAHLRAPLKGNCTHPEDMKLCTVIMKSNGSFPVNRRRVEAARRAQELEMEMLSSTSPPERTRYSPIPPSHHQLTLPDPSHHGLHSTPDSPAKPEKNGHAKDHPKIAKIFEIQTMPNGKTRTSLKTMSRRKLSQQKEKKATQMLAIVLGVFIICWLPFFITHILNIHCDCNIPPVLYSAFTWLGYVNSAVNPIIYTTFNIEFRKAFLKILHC

`CCN(CC)c1ncnc2scc(C3CCCCC3)c12`: the Activity entry at D(2) dopamine receptor [1] is “inactive”.
The pKb is −log10 of the Kb, conventionally taken in molar units. Regarding `c1nc(N2CCCC2)c2c3c(sc2n1)CCCC3`, on D(2) dopamine receptor [2], the Efficacy was found to be 0.17 and the log(activity) is -0.76. In addition, on D(2) dopamine receptor [3], the Kb stood at 4.23 µM and the negative-log Kb (pKb) was 5.37. The log(activity) on D(2) dopamine receptor [4] turned out to be 0.
In the case of `c1nc(NC2CCC2)c2cc(C3CCCCC3)sc2n1`, at D(2) dopamine receptor [1], the Activity entry was “inactive”.
As to `c1nc(NC2CC2)c2c3c(sc2n1)CCCC3`, on D(2) dopamine receptor [2], the Efficacy worked out at 0.03 and the log(activity) is -1.48. On D(2) dopamine receptor [3], the Kb is 0.88 µM and the negative logarithm of the Kb (pKb) worked out at 6.05. In addition, the log(activity) at D(2) dopamine receptor [4] was determined as 0.
Consider `CCN(CC)c1ncnc2scc(-c3ccccc3)c12`, for which the log(activity) on D(2) dopamine receptor [2] was 0. Besides, on D(2) dopamine receptor [3], the Kb is 60 µM and the pKb came out at 4.22. Besides, on D(2) dopamine receptor [5], the Activity index was 0.27 and the log(activity) was -0.57. The log(activity) on D(2) dopamine receptor [4] is -3.
With `CCN(CC)c1ncnc2sc(C)c(C)c12`, the log(activity) on D(2) dopamine receptor [2] came out at 0. For the same compound, on D(2) dopamine receptor [3], the Kb stood at 19.5 µM and the pKb is 4.71. Further, on D(2) dopamine receptor [5], the Activity index came out at 0.24 and the log(activity) was -0.61. Further, the log(activity) on D(2) dopamine receptor [4] turned out to be 0.
On to `c1nc(NC2CCC2)c2c3c(sc2n1)CCC3`, for which the log(activity) on D(2) dopamine receptor [2] is 0; on D(2) dopamine receptor [5], -0.25; on D(2) dopamine receptor [4] it was 0. The pKb at D(2) dopamine receptor [3] worked out at 3.99. For the same compound, the Activity index at D(2) dopamine receptor [5] was 0.57.
`c1nc(N2CCCCC2)c2c3c(sc2n1)CCCC3`: at D(2) dopamine receptor [2], the log(activity) was 0. Besides, the Activity result in the series on CHO [6] was “Dose-dependent effect”. For the same compound, at D(2) dopamine receptor [3], the Kb stood at 59.3 µM and the pKb turned out to be 4.23. The activity at 100 µM with CHO [7] stood at 26%. The log(activity) on D(2) dopamine receptor [4] came out at 0.
Take `c1ccc(-c2csc3ncnc(NC4CC4)c23)cc1`: the log(activity) at D(2) dopamine receptor [2] worked out at 0. In addition, at D(2) dopamine receptor [3], the Kb stood at 1.93 µM and the pKb came to 5.72. Besides, at D(2) dopamine receptor [5], the Activity index worked out at 0.32 and the log(activity) is -0.47. Moreover, on D(2) dopamine receptor [4], the log(activity) was -3.
For the compound `CCN(CC)c1ncnc2sc3c(c12)CCCCCC3`, on D(2) dopamine receptor [2], the log(activity) was -3. Further, at D(2) dopamine receptor [3], the Kb turned out to be 14.5 µM and the pKb worked out at 4.84. For the same compound, the activity at 100 µM in the series on CHO [7] came out at 28%. In addition, the log(activity) on D(2) dopamine receptor [4] was determined as 0.
Regarding `CCN(CC)c1ncnc2sccc12`, at D(2) dopamine receptor [2], the Efficacy came to 0.13 and the log(activity) is -0.89. The pKb on D(2) dopamine receptor [3] amounted to 5.31. Also, on D(2) dopamine receptor [4], the log(activity) was found to be 0.
For `c1nc(NC2CCC2)c2ccsc2n1`, the log(activity) at D(2) dopamine receptor [2] is 0. In addition, at D(2) dopamine receptor [3], the Kb is 7.38 µM and the pKb was found to be 5.13. In addition, on D(2) dopamine receptor [5], the Activity index came out at 0.48 and the log(activity) is -0.32. For the same compound, the log(activity) at D(2) dopamine receptor [4] was 0.
In the case of `c1ccc(-c2csc3ncnc(NC4CCC4)c23)cc1`, the log(activity) was 0 at D(2) dopamine receptor [2], -0.41 on D(2) dopamine receptor [5] and -3 at D(2) dopamine receptor [4]. Further, the pKb at D(2) dopamine receptor [3] was 3.89. Besides, the Activity index on D(2) dopamine receptor [5] was determined as 0.39.
For the compound `c1nc(NC2CC2)c2c3c(sc2n1)CCCCC3`, at D(2) dopamine receptor [2], the Efficacy is 0.05 and the log(activity) is -1.3. At D(2) dopamine receptor [3], the Kb stood at 2.96 µM and the pKb stood at 5.53. The log(activity) on D(2) dopamine receptor [4] was 0.
With `c1nc(N2CCOCC2)c2c3c(sc2n1)CCCC3`, the log(activity) at D(2) dopamine receptor [2] is 0; on D(2) dopamine receptor [5] it was -0.22; at D(2) dopamine receptor [4] it was 0. Moreover, the pKb at D(2) dopamine receptor [3] came out at 3.9. For the same compound, the Activity index at D(2) dopamine receptor [5] amounted to 1.66.
For the compound `CCN(CC)c1ncnc2sc(-c3ccccc3)cc12`, the log(activity) on D(2) dopamine receptor [2] is -3. In addition, on D(2) dopamine receptor [3], the Kb came out at 0.9 µM and the pKb worked out at 6.04. Besides, on D(2) dopamine receptor [4], the log(activity) stood at 0.
In the case of `c1nc(NC2CC2)c2c(C3CCCCC3)csc2n1`, at D(2) dopamine receptor [2], the Efficacy came out at 0.09 and the log(activity) was -1.04. At D(2) dopamine receptor [3], the Kb was 11.6 µM and the pKb came to 4.93. Moreover, at D(2) dopamine receptor [4], the log(activity) came to 0.
As for `c1nc(NC2CC2)c2cc(C3CCCCC3)sc2n1`, the Activity entry on D(2) dopamine receptor [1] was “inactive”.
Turning to `c1nc(N2CCNCC2)c2c3c(sc2n1)CCCC3`, the log(activity) at D(2) dopamine receptor [2] was 0; at D(2) dopamine receptor [4] it was -3. Besides, the Kb was 20 µM at D(2) dopamine receptor [3] and 21.4 µM at D(2) dopamine receptor [8]. Besides, the pKb on D(2) dopamine receptor [3] was determined as 4.7.
